Assay results published in PubChem BioAssay AID651952 (The Scripps Research Institute Molecular Screening Center, 2012).
The whole screen tested about 2,400 compounds, of which about 940 (39%) were called active. Not all results are given here. Values without a mark were called inactive.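 The calls were made as follows: active = inhibition above the plate's mean compound inhibition plus 3 SD, computed per plate (cut at about 22% in these data); inactive = the rest.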

Assay: inhibition of ATP-evoked calcium response in CHO-Ga16 cells, counter-screen for TAAR1 agonist project, cell-based, fluorescence (AID 651952);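 also: 0% = EC80 ATP with DMSO and 100% = DMSO wells without ATP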
Settings: CHO-Ga16 ATP-induced calcium, Fluo-8 fluorescence; at 3 µM; active compounds read high
Summary of the method: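 Test system: parental CHO cells stably overexpressing Gα16, lacking hTAAR1; Timing: 17–24 h seeding, dye 75 min 37 °C, 30 min RT; Signal: Fluo-8 calcium dye fluorescence, excitation 470–495 nm, emission 515–575 nm; Controls: DMSO-only and ATP-stimulated wells; Read-out: % inhibition of ATP-evoked calcium signal.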

SMILES	inhibition
Cn1c(=O)c(=O)n(C)c2cc(S(=O)(=O)NCCc3ccccc3)ccc21	-3.68%
OC(CNCCc1ccc(Cl)cc1Cl)COc1ccccc1 (stereo not drawn)	16.3%
COc1ccc(C(=O)NNC(=S)NC(=O)c2ccccc2)cc1	44.3% (active)
CCCCOc1ccc(CSC(=N)N)cc1[N+](=O)[O-]	17.7%
COc1ccc(OC)c(C(c2nnnn2C(C)(C)C)N2CCc3ccccc3C2)c1 (stereo not drawn)	2.14%
Cc1ccn2c(=O)c(C(=O)NCCC3=CCCCC3)c(O)nc2c1	-3.36%
O=C(NCCc1ccccc1)Oc1ccc(Cl)cc1	11%
CCCc1ccc(OCC(=O)NNC(=S)NC(=O)c2ccco2)cc1	50.6% (active)
NC[C@H](Cc1ccccc1)NCCc1cc(C(F)(F)F)cc(C(F)(F)F)c1	9.31%
c1ccc2c(c1)C(=NC1CCCCC1)NC2=NC1CCCCC1	26.3% (active)
NC(c1ccccc1)c1csc(NC(=O)Nc2cccc(C(F)(F)F)c2)n1 (stereo not drawn)	48% (active)
Nc1c(NCCc2ccccc2)c2ccccc2oc1=O	18%
CCOC(=O)Cc1csc(NC(=O)Nc2ccccc2)n1	26.6% (active)
Cc1ccc(NC(=O)CCN2CCc3ccccc3C2)cc1	10.1%
COC(=O)c1[nH]c2cccc(C)c2c1NC(=O)CN1CCCc2ccccc21	22.5% (active)
O=C(CSc1nc(-c2ccco2)cc(C(F)(F)F)n1)NCc1cccs1	3.17%
Cc1cc(C)c2cc(C#N)c(N3CCNCC3)nc2c1	3.67%
Cc1ccc(S(=O)(=O)N(CC(=O)N2CCc3ccccc3C2)c2cccc(Cl)c2)cc1	18.1%
CC(Oc1ccc2ccccc2c1)C(=O)NNC(=S)NC(=O)c1ccco1 (stereo not drawn)	52.4% (active)
CC(C)(C)CC(=O)Nc1nc(C(N)Cc2ccc(C(F)(F)F)cc2)cs1 (stereo not drawn)	54.9% (active)
CCCCCc1c(-c2ccc(OC)c(OC)c2)ncn1CCc1ccccc1OC	44.5% (active)
CC(=O)Oc1ccc(Cn2c(C)c(C(=O)NCc3ccc(C#N)cc3)sc2=O)cc1	45.6% (active)
CCCSc1nc2c(c(=O)n(C)c(=O)n2C)n1Cc1ccc(C)cc1	20.4%
COc1ccc(Cl)cc1C(=O)NNC(=S)NC(=O)/C=C/c1ccco1	55.5% (active)

SMILES	inhibition
Cc1cccc(NC(=O)C(C)N2C(=O)C3C4CC(C(Br)C4Br)C3C2=O)c1 (stereo not drawn)	43.9% (active)
Nc1c(C(=O)c2cccs2)sc2nsc(SCCN3CCCCC3)c12	63% (active)
CCCOc1ccc(-c2c(C(=O)N/N=C/c3ccco3)nnn2-c2nonc2N)cc1	8.77%
O=C(Nc1ccncc1)Nc1ccc(F)cc1	12.7%
COc1ccc2cc(-c3[nH]ncc3CNCCn3nc(C)cc3C)ccc2c1	4.6%
COc1cc(OC)cc(C(=O)N[C@H](C(=O)OCC(=O)NC(C)c2ccccc2)C(C)C)c1 (stereo partly drawn)	6.73%
O=Cc1c(NCCc2cccc(F)c2)c2ccccc2[nH]c1=O	5.51%
Cc1c(CNCCc2ccccc2)c(C(=O)O)c(C)n1-c1ccccc1	6.15%
CN(C)c1ccc(/C=C2\NC(=S)N(Cc3ccccc3)C2=O)cc1	71.1% (active)
O=C(CNC(=O)c1ccccc1F)OCC(=O)c1c[nH]c2ccccc12	-2.93%
O=C(Nc1cccc(NC(=O)c2ccc(Br)cc2)c1)c1ccccc1	2.95%
C#CCOc1ccc(/C=C2/C(=O)NN(c3ccccc3)C2=O)cc1OC	9.41%
CCCCCCCCCCOC(=O)Cn1c(COc2ccc(C)cc2)[n+](C)c2ccccc21	75.9% (active)
COc1ccc(NC(=O)C(=O)NCC(c2ccco2)N2CCc3ccccc3C2)cc1 (stereo not drawn)	9.37%
CCCc1cc(C(=O)Nc2ccc(C(=O)OC)cc2)cs1	11.2%
COc1ccc(C(=O)NC(=S)NNC(=O)CCc2ccccc2)cc1	58.5% (active)
c1ccc(-c2csc(N3CCc4ccccc4C3)n2)cc1	0.61%
Nc1cc(OC(=O)c2ccccc2Br)nn1S(=O)(=O)c1ccccc1	2.75%
Cc1ccc(O)c(NC(=S)NC(=O)COc2ccc(Br)cc2)c1	92% (active)
N#Cc1ccc(OCCCN2CCC(C(O)(c3ccccc3)c3ccccc3)CC2)c(F)c1	25.9% (active)
CN(C(=O)CN(CCO)CC(=O)N(C)C(C)(C)Cc1ccccc1)C(C)(C)Cc1ccccc1	74.1% (active)
S=C(Nc1ccc(Br)cc1)NC1CCN(Cc2ccccc2)CC1	23.8% (active)
S=C(NCCCc1cnc[nH]1)NCCCN(Cc1ccc(Cl)c(Cl)c1)c1ccc(Br)cn1	48.6% (active)
CCc1c(-c2ccccc2OC)ncn1CCc1ccccc1OC	3.45%
